MPTP block: blocks calcium-induced mitochondrial swelling; isolated mouse mitochondria, Ca2+ swelling absorbance, 30 min; 360,000 compounds, 1.4% hits; inhibition, % at 10 µM;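 active means inhibition of 50% or more, scaled per plate between neutral and stimulator controls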
GRIN3A LBD mod: modulates the human NR3A ligand-binding domain | NR3A LBD differential scanning fluorimetry, Tm shift; 0% = protein alone, 100% = glycine-bound protein | Tm shift relative to glycine control, % at 25 µM | 340,000 compounds, 2.5% hits;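 active means melting temperature shift of at least 10% of the positive control shift, at one fixed dose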
SKN-1 block: inhibitors of C. elegans SKN-1. C. elegans VP596 Pgst-4::GFP/RFP ratio, acrylamide-induced, 24 h. inhibition, % at 21.8 µM. 360,000 compounds, 0.49% hits. AID 624304;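 active means interference check ratio from 0.5 to 1.5 plus GFP to RFP signal ratio inhibition reaching or exceeding a fixed threshold, cut at about 30% in these data, passing the limit was not always enough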
ADAM17 inh: inhibitors of human ADAM17. recombinant ADAM17, EDANS/DABCYL FRET peptide cleavage. inhibition, % at 6.95 µM. 370,000 compounds, 0.83% hits. AID 720648;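 active means inhibition above the mean of compounds lying between control limits plus 3 SD, set per campaign, cut at about 8.5% in these data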
Target sequence (P78536 215-824 limits assumed): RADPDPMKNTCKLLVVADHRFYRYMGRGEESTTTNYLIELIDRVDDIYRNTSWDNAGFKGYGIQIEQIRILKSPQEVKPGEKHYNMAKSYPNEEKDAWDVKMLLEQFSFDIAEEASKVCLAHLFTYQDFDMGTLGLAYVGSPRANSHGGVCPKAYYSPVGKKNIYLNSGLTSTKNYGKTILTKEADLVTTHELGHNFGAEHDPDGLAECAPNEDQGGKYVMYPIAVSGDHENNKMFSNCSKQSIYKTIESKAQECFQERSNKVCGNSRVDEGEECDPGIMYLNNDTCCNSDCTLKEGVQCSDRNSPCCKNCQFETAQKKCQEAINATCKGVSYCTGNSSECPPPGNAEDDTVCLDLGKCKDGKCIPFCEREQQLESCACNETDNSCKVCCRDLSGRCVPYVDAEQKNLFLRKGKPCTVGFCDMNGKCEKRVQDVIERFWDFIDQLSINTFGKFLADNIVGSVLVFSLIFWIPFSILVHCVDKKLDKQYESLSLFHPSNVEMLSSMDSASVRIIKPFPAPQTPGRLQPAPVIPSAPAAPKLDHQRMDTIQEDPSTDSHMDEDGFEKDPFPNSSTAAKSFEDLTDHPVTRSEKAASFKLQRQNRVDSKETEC
ADAM10 inh: ADAM10 inhibition, QFRET primary screen | O14672 | recombinant ADAM10, EDANS/DABCYL FRET peptide cleavage, 3 h | inhibition, % at 7 µM | 370,000 compounds, 0.62% hits | AID 720582;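 active means inhibition above a per-campaign cutoff equal to the mean of compounds falling between control-based bounds plus 3 SD, cut at about 20% in these data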
MT1-MMP act inh: blocks activation of human MT1-MMP | P50281 | HT1080 RFP-PRO-GFP cells, GFP/RFP ratio fluorescence, overnight; percent of plate control window, DMSO zero | GFP/RFP ratio change, % at 20 µM | 360,000 compounds, 0.061% hits;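 active means GFP/RFP ratio change of at least 30% with cell ATP level not reduced by more than half and red fluorescence within 50% of control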
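Test system: HT1080 RFP-PRO-GFP cells; Benchmarks: DMSO and RFP-L50D-GFP cell wells; Timing: cells overnight before dosing, compound overnight, 37 °C, 5% CO2; Compound: one 20 µM compound dose with 1% DMSO; Read-out: GFP/RFP fluorescence ratio.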
Rh123 counter: Rhodamine 123 counter-screen of mitochondrial pore hits; shares compounds with MPTP block; isolated mitochondria, membrane potential, Rhodamine 123 fluorescence; inhibition, % at 10 µM; 5,000 compounds, 78% hits; AID 624504; in the data active means inhibition above about 22%
MPTP abs DR: dose response confirmation of mitochondrial permeability transition pore inhibitors; shares compounds with MPTP block; isolated mitochondria swelling, absorbance; IC50, µM; 780 compounds, 58% hits; in the data active means IC50 below about 20 µM
MPTP counter DR: active in counter-screen for permeability transition pore inhibitors; IC50, µM; shares compounds with MPTP block; isolated mitochondria counterscreen, fluorescence read-out; 780 compounds, 49% hits; in the data active means IC50 below about 80 µM
Of the large screens only hits and unclear results are named; the others gave an inactive call (follow-up assays come after a bar, where shown). A selection: hits, their analogues and other compounds. The true share with any hit is near 4.7%.

COc1ccc(CCNC(=O)CN(CCc2ccccc2)S(C)(=O)=O)cc1OC	none
Cc1ccccc1CN1CCN(CC(=O)NCCCN2CCN(c3ccc(F)cc3)CC2)C1=O	MPTP block 56 | Rh123 counter inactive
O=C(NCCNc1ccnc2cc(Cl)ccc12)c1ccccc1F	MPTP block 74.8 | Rh123 counter 57.5
C=CC[C@@H](CC(=O)NCCO)C(=O)N[C@@H](COC(=O)[C@@H](CC=C)CC(=O)OC(C)(C)C)Cc1ccccc1	none
Clc1ccc2c(NCc3ccccc3)ccnc2c1	MPTP block 88.2 | Rh123 counter 82.8
Cc1nc2nc(SCC(=O)c3cccc([N+](=O)[O-])c3)[nH]c2cc1Br	none
COC(=O)c1ccc(NC(=O)CN2C(=O)c3ccccc3S2(=O)=O)cc1	none
Cc1cc(C(C#N)c2ccc(Cl)cc2)c(Cl)cc1NC(=O)c1cc(I)cc(I)c1O (configuration not stated)	MPTP block 100 | Rh123 counter inactive
C=CC[n+]1c(-c2ccccc2)csc1NC(C)(C)C	none
CN1CCN(c2ccc(CNS(=O)(=O)Cc3cccc(C(F)(F)F)c3)cc2)CC1	MPTP block 83.8 | Rh123 counter 85.6
C/C(=N/NC(=O)c1nnn(-c2nonc2N)c1COc1ccccc1)c1ccc(O)cc1	none
COc1ccc(CN2C(=O)C(CC(=O)NCc3ccco3)CC(C(=O)N(C)C)=C2C)cc1 (configuration not stated)	none (no result: GRIN3A LBD mod)
CCOc1ccc(S(=O)(=O)N2CCCC(C(=O)NCc3cccnc3)C2)cc1C (configuration not stated)	none
Fc1ccc(NC(=S)SCc2ccc3c(c2)OCO3)cc1F	MPTP block 76 (no result: GRIN3A LBD mod) | Rh123 counter 94
Cc1ccc(Cl)cc1NS(=O)(=O)c1ccccc1	none
Clc1ccc2c(N/N=C/c3ccc(Br)cc3)ccnc2c1	MPTP block 88, GRIN3A LBD mod 33 | Rh123 counter 74
COc1ccc(-c2nn(-c3ccccc3)cc2/C=C/C(=O)OCC(=O)Nc2ccc(C#N)cc2)cc1	none (no result: ADAM17 inh, ADAM10 inh)
CSc1nc(N)nc(-c2cccs2)c1C#N	none
Cc1ccc2[nH]c(C(=O)N/N=C/c3ccc([N+](=O)[O-])cc3)c(C)c2c1	MPTP block 50.7, GRIN3A LBD mod 19.9 | Rh123 counter 73.5
C=CCNC(=S)Nc1ccc(Br)cc1F	none
CCOC(=O)Cc1csc(SCC(=O)c2c(N)n(CC(C)C)c(=O)n(C)c2=O)n1	MPTP block 78 | Rh123 counter 24
COc1ccc(CNC(=O)c2ccncc2)cc1	none
COc1ccc(-c2nc(NC(C)=O)sc2-c2ccccc2)cc1	MPTP block 82 | Rh123 counter inactive | MPTP abs DR inactive | MPTP counter DR inactive
Cc1cc(Cl)ccc1NC(=S)NCc1ccccc1Cl	MPTP block 93 | Rh123 counter 84
O=c1c2c(nc3c(-c4cccc(Br)c4)c[nH]n13)CCCC2	MPTP block 58 | Rh123 counter 73
O=C(C1CC1)N1CCc2cc(S(=O)(=O)NCCC3=CCCCC3)ccc21	MPTP block 62.4 | Rh123 counter 46.0
Brc1ccc(CSc2nnc(-c3ccccn3)n2Cc2ccco2)cc1	none
Cc1ccc(S(=O)(=O)c2nnn3c2nc(N2CCC(C(N)=O)CC2)c2ccccc23)cc1	none
CC1Cc2cc(S(=O)(=O)N3CCC(C(=O)N4CCCCC4)CC3)ccc2N1C(=O)C1CC1 (configuration not stated)	none (no result: MT1-MMP act inh)
O=C(CCc1ccccc1)Nc1ccnn1C1CCN(C/C=C/c2ccccc2)CC1	none
O=C(NCc1ccc(F)cc1)Nc1cccc([N+](=O)[O-])c1	MPTP block 62 | Rh123 counter 94
c1ccc(CCNCc2cccs2)nc1	none
COc1ccc(OC)c(N=c2ssnc2Cl)c1	none
CN(CC(=O)Nc1ccccc1C(F)(F)F)C(=O)CSc1nc(N)cc(N)n1	none
Cc1ccc(SC[C@H](c2ccccc2)N2CCN(C)CCC2=O)cc1	none
CCOC(=O)Cn1c(=N)n(CCOc2ccc(OC)cc2)c2ccccc21	none (no result: ADAM17 inh, ADAM10 inh)
CC(C)(C)OC(=O)N1CCN(C(=O)c2[nH]cnc2C(=O)N[C@@H](Cc2ccccc2)C(=O)OCc2ccccc2)CC1	none
CCOC(=O)c1ccc(NC(=O)Oc2cc(C)c(Cl)cc2C(C)C)cc1	MPTP block 63.9, GRIN3A LBD mod 14.7 | Rh123 counter 68.6
Cc1csc2ncnc(NC3CCN(Cc4ccccc4)CC3)c12	MPTP block 92.3 | Rh123 counter 86.8
O=C(Nc1ccc(Cl)c(Cl)c1)C1=Cc2ccccc2OC1	MPTP block 88.6, GRIN3A LBD mod 18.6 | Rh123 counter 91.5
CCc1nc2ccccc2c(C(=O)OCC(=O)NC(=O)c2cccn2C)c1C	none
C/C(CC(=O)Nc1cccc2c1CCCC2)=N\NC(=O)COc1ccccc1	none
O=[N+]([O-])c1cccc(/C=N/Nc2ccccn2)c1	none
COC(=O)N1C[C@@H]2Oc3nccnc3O[C@@H]2C[C@@H]1c1ccccc1Br	none (no result: MPTP block, GRIN3A LBD mod, SKN-1 block, MT1-MMP act inh)
O=C(Nc1ccccc1Cl)c1cc(C2CCCN(C(=O)c3ccc4c(c3)CCO4)C2)on1 (configuration not stated)	none (no result: GRIN3A LBD mod)
COc1ccc(NC(=O)Nc2ccc(C)cc2OC(F)F)cc1OC	MPTP block 52.3 | Rh123 counter 36.3
CC(C)c1ccc(COc2ccc(C(=O)N3CCOCC3)cc2)cc1	MPTP block 67 | Rh123 counter 49
COC(=O)c1cc(Cl)c(NC(=O)/C=C/c2ccc(Cl)cc2Cl)cc1OC	MPTP block 83 | Rh123 counter inactive | MPTP abs DR inactive | MPTP counter DR 4.4
CCOC(=O)CNCCC(=O)c1ccc(Br)cc1	MPTP block 55, GRIN3A LBD mod 22 | Rh123 counter inactive | MPTP abs DR inactive | MPTP counter DR inactive
Nc1nonc1C(=O)NCCNCc1cc(Br)ccc1OCc1ccc(F)cc1	MPTP block 65 | Rh123 counter 72
COc1ccc(/C=N/NC(=O)c2ccc(Cl)cc2)cc1Cn1cc(Cl)cn1	none
O=C(Cc1ccc(S(=O)(=O)N2CCCCC2)s1)Nc1cccc2ccccc12	MPTP block active | Rh123 counter inactive | MPTP abs DR inactive | MPTP counter DR inactive
O=C(COC(=O)CCC(=O)c1ccc(F)cc1)Nc1ccc(F)cc1F	none
O=C(NCc1cccnc1)Nc1cccc([N+](=O)[O-])c1	none
Cc1ccc(S(=O)(=O)N2CCCSCC2)cc1	none
NC1=NC[C@H](Cc2ccc(O)cc2)N1CCC12CC3CC(CC(C3)C1)C2	MPTP block 50 | Rh123 counter inactive
CSc1nc(N)nc2c1ncn2CC(=O)N1CCN(Cc2c(C)cc(C)cc2C)CC1	MPTP block 86 | Rh123 counter 77
